Results: ChEMBL document CHEMBL1130174, “Pyrrolidine-3-carboxylic acids as endothelin antagonists. 2. Sulfonamide-based ETA/ETB mixed antagonists” (J Med Chem, 1997)
Square brackets hold non-standard residues; d marks the D form. Peptide text beside a SMILES is read from it. * marks the point of attachment. Piperazinyl(4-Ph) = c1ccc(N2CCN(*)CC2)cc1; dGly(2-thienyl) = N[C@@H](C(=O)O)c1cccs1

Columns and labels:
[1] = Maximum drug concentration is determined after oral dosing in rats.; type: ADME, organism-based; set-up: route oral; conditions: rat, in vivo
[2] = (§1) Total drug exposure is determined after oral dosing in rats.; type: ADME, organism-based; set-up: concentration or dose not given beside the values; conditions: rat, in vivo
[3] = Oral bioavailability in rat; type: ADME, organism-based; conditions: in vivo
[4] = Half-life is obtained after intravenous dosing of rats.; type: ADME, organism-based; conditions: rat, in vivo
[5] = Half-life is obtained after oral dosing of rats.; type: ADME, organism-based; conditions: rat, in vivo
[6] = biological target: T1, Endothelin receptor type B (Sus scrofa, UniProt P35463); assay: Ability to displace endothelin ([125I]ET-3) from endothelin B receptor derived from cerebellar tissue of porcine.
T1 sequence (P35463 whole entry): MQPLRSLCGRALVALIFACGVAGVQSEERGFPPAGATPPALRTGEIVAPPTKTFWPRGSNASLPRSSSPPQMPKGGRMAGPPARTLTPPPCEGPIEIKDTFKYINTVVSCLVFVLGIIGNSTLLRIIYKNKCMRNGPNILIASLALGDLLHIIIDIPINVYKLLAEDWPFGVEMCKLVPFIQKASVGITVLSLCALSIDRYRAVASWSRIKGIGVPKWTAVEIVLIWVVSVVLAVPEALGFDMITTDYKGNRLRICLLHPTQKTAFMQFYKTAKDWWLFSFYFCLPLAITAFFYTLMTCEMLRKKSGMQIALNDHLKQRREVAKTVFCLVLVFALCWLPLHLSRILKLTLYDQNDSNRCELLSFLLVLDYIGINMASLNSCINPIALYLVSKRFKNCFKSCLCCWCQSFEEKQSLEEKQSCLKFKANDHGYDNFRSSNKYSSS

[7] = biological target: T2, Endothelin receptor type B (Homo sapiens, UniProt P24530); assay: Binding assay performed using human Endothelin B receptor (hETB) expressed in chinese hamster ovary cells(CHO); type: cell-based
T2 sequence (P24530 whole entry): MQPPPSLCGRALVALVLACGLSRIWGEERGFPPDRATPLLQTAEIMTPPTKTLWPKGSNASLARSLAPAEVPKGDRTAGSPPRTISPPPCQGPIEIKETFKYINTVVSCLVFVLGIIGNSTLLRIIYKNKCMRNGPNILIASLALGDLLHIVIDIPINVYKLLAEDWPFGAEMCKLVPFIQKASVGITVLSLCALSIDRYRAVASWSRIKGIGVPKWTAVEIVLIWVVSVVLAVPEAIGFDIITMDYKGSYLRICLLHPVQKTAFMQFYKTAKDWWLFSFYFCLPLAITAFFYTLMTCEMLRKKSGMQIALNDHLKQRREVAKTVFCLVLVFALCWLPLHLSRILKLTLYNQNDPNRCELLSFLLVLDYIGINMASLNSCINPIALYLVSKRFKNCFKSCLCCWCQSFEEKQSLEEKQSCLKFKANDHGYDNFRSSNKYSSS

[8] = biological target: T2, Endothelin receptor type B; assay: Ability to block the ET-1-induced hydrolysis of inositol phosphate in Endothelin B receptor of chinese hamster ovary(CHO) cells.; type: functional
[9] = biological target: T2, Endothelin receptor type B; assay: Ability to displace endothelin ([125I]ET1) from human Endothelin B receptor
Endothelin-1 receptor [10] = biological target: T3, Endothelin-1 receptor (Homo sapiens, UniProt P25101); assay: Ability to displace endothelin ([125I]ET1) from human Endothelin A receptor
T3 sequence (P25101 whole entry): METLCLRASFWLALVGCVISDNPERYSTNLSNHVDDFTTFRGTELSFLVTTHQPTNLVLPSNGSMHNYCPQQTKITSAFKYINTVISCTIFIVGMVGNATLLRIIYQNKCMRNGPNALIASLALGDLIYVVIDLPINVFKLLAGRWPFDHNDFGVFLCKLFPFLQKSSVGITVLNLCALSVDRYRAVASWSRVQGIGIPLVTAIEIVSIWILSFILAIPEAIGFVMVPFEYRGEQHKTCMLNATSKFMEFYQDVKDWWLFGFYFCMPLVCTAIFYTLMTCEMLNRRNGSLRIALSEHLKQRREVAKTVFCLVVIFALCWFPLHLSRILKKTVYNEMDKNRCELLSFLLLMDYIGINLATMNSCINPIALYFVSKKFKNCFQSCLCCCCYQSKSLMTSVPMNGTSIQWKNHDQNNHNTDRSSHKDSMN
Summary of the method: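 Membranes from CHO cells stably transfected with human ETA, prepared at 4 °C and stored at -80 °C. Buffer: 20 mM Tris pH 7.4, 100 mM NaCl, 10 mM MgCl2, 0.2% BSA, protease inhibitors. Bound ligand separated by glass-fibre filtration. Nonspecific binding with 1 µM unlabeled ET-1. IC50 is the mean of at least two determinations.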

[11] = Ratio of endothelin A receptor and endothelin B receptor.
Rattus norvegicus = assay: as §1; type: ADME, organism-based; set-up: concentration or dose not given beside the values; conditions: in vivo
Endothelin-1 receptor [12] = biological target: T4, Endothelin-1 receptor (Rattus norvegicus, UniProt P26684); assay: Ability to displace endothelin ([125I]ET1) from endothelin A receptor derived from MMQ cells of rodent.; type: cell-based, Rodentia sp.
T4 sequence (P26684 whole entry): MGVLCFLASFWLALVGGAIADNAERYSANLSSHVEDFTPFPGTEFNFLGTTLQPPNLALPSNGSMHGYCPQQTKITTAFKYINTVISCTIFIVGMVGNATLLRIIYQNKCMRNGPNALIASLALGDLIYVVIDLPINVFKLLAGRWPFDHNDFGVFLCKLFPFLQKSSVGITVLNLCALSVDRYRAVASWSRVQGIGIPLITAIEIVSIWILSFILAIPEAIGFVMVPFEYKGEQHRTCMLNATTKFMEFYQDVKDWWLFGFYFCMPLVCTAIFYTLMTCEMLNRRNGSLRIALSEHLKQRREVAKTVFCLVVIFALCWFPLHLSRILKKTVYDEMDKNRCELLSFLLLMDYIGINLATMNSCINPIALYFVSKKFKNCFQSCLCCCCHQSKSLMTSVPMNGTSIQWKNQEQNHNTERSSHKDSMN

Endothelin-1 receptor [13] = biological target: T3, Endothelin-1 receptor; assay: Binding assay performed using human Endothelin A receptor (hETA) expressed in chinese hamster ovary cells(CHO).; type: cell-based

SMILES | Cmax [1] [ng/mL] | AUC [2] [ng·h/mL] | bioavailability [3] [%] | half-life [4] [h] | half-life [5] [h] | IC50 [6] [nM] | IC50 [7] [nM] | IC50 [8] [nM] | Ki [9] [nM] | Ki (Endothelin-1 receptor [10]) [nM] | Ratio [11] | IC50 [9] [nM] | IC50 (Endothelin-1 receptor [10]) [nM] | AUC (Rattus norvegicus) [ng·h/mL] | IC50 (Endothelin-1 receptor [12]) [nM] | IC50 (Endothelin-1 receptor [13]) [nM]
CCCCS(=O)(=O)N(CCC)CCN1C[C@H](c2ccc3c(c2)OCO3)[C@@H](C(=O)O)[C@@H]1c1ccc(OC)c(F)c1 (stereo in doubt; 15a) | 1100 | 3700 | 31 | 6.9 | 7.3 | 0.32 | 0.47 | 0.6 |  |  |  |  |  |  |  | 
CCCOc1ccc2c(c1)[C@@H](c1ccc(OC)cc1OCC(=O)O)[C@H](C(=O)O)[C@H]2c1ccc2c(c1)OCO2 [SB-209670] |  |  |  |  |  |  |  |  | 18 | 0.2 | 90 |  |  |  |  | 
CC(C)C[C@@H]1NC(=O)[C@@H](c2cccs2)NC(=O)[C@H](CC(=O)O)NC(=O)[C@H](CC(=O)N2CCN(c3ccccc3)CC2)NC(=O)[C@@H](CC(=O)O)NC(=O)[C@@H](Cc2c[nH]c3ccccc23)NC1=O (cyclo(D(Piperazinyl(4-Ph))D[dGly(2-thienyl)]L[dW][dD])) |  |  |  | 0.5 |  |  |  |  |  |  | 540 | 130 | 0.24 |  |  | 
CCCN(CCN1C[C@H](c2ccc3c(c2)OCO3)[C@@H](C(=O)O)[C@@H]1c1ccc(OC)c(F)c1)S(=O)(=O)CCCCl (stereo in doubt; 15d) | 400 |  | 25 | 14 | 9.6 | 0.2 | 0.14 | 0.83 |  |  |  |  |  | 2200 | 0.094 | 0.07
CCCN(CCN1C[C@H](c2ccc3c(c2)OCO3)[C@@H](C(=O)O)[C@@H]1c1ccc(OC)c(F)c1)S(=O)(=O)CCCC(F)(F)F (stereo in doubt; 15e) | 1200 |  | 25 | 4.3 | 8.9 | 0.32 | 0.2 | 1.46 |  |  |  |  |  | 4300 |  | 
CCCc1cc(C(=O)O)ccc1OC(C(=O)NS(=O)(=O)c1ccc(C(C)C)cc1)c1ccc2c(c1)OCO2 [L-754142] |  |  | 60 | 2 |  |  |  |  |  |  | 17 | 4.4 | 0.26 |  |  | 
CCCOc1ccc2c(c1)[C@@H](c1ccc(OC)cc1OCCO)[C@H](C(=O)O)[C@H]2c1ccc2c(c1)OCO2 |  |  | 60 | 2 |  |  |  |  | 110 | 1.1 | 100 |  |  |  |  | 
